EBI2 block: antagonists of human EBI2 receptor | AID 651636 | inhibition, % at 5 µM | EBI2 beta-arrestin recruitment, luminescence, 7a,25-OHC stimulated | 0.81% of 360,000 active | P32249; in the data active = inhibition above about 38%;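 also: enzyme fragment complementation signal reports receptor beta-arrestin coupling in cells; 0% = agonist plus DMSO wells and 100% = wells without agonist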
Target sequence (P32249 whole entry, looked up, the tested form may be a part): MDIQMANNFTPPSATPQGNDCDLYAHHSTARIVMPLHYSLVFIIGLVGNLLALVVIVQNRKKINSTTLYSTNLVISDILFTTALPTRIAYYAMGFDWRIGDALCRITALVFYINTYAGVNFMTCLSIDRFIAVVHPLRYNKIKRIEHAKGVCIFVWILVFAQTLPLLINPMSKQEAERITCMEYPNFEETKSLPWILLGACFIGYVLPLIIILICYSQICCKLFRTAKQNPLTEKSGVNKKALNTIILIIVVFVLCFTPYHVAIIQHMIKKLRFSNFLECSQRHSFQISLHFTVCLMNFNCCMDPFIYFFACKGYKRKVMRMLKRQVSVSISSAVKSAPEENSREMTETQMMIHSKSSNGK
MC4R ag barr: agonists of human melanocortin 4 receptor (MC4R) beta-arrestin; P32245; U2OS MC4R beta-arrestin complementation, luminescence; percent of melanotan II response, DMSO zero; activation, % at 8.9 µM; 0.98% of 360,000 active;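 active = activation above a per-plate cutoff, the mean activation of sample wells on that plate plus 3 SD, cut at about 8% in these data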
MC4R antag cAMP: human MC4R antagonism in cAMP assay | P32245 | MC4R-expressing cells, MTII-stimulated cAMP, LANCE TR-FRET | inhibition, % at 6.5 µM | 0.48% of 360,000 active;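 active = inhibition above its plate's cutoff, the mean of tested wells on that plate plus 3 SD, cut at about 29% in these data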;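 also: 0% = Melanotan II alone and 100% = Melanotan II plus saturating MCL0020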
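System: U2OS-MC4R stable cell line; Technique: Eu-cAMP/anti-cAMP TR-FRET, emission 671 nm; Repeats: single well per compound; Also added: Melanotan II; Dosing: one concentration, 6.5 µM nominal; Schedule: 30-min compound, 1-h challenge, 1-h detection, room temperature.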
Myeloid diff 2: promotes myeloid progenitor differentiation; ER-HoxA9 myeloid progenitors, lysozyme-GFP differentiation, flow cytometry; calls only at 10 µM; 1% of 360,000 active; AID 624256;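 active = normalized GFP-positive differentiation at or above the plate's own cutoff, the solvent-only control mean plus 3 SD; inconclusive = no clear call, values can overlap the other calls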;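 also: cells exposed to compound for four days before flow analysis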
Exocytosis inh: blocks lytic granule exocytosis. inhibition, % at 10 µM. 0.66% of 360,000 active. AID 651702. TALL-104 LAMP-1 surface exposure, flow cytometry; cells stimulated with thapsigargin and PMA;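 active = inhibition above about 55%, limit read from the data; inconclusive = no clear call, values can overlap the other calls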
Myeloid diff CP1: myeloid differentiation induction; shares compounds with Myeloid diff 2; ER-HoxA9 myeloid progenitors, GFP/Mac1 double-positive flow; calls only; 2% of 2,300 active; AID 651706;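 active = share of green or green-and-red cells above 9 and 9% in run 1 or 4 and 3% in run 2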
GFP autofluor: flagged as fluorescent in myeloid differentiation counter-screen; shares compounds with Myeloid diff 2; 7.4% of 2,300 active; fluorescence response, % (no concentration beside the values); ER-HoxA9 myeloid progenitors, no estrogen, GFP autofluorescence flow cytometry; vehicle wells 0%, positive control 100%;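 active = over 5% cells positive for green fluorescent reporter, or over 2% positive for both it and APC stain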;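 also: range taken on the double positive population between DMSO and positive control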
* = called active by the depositor; i = inactive; ? = inconclusive; nt = no result given; + = active, no number. Hits are enriched below; roughly 3.7% of the tested compounds scored in any of these assays.

SMILES	EBI2 block	MC4R ag barr	MC4R antag cAMP	Myeloid diff 2	Exocytosis inh	Myeloid diff CP1	GFP autofluor
COc1ccc(-n2c(=O)c(CCC(=O)N3CCN(c4ccccc4O)CC3)nc3ccccc32)cc1	3	-2	7	i	-4	i	6.7*
COc1ccc(S(=O)(=O)Nc2ccccc2C)cc1	-16	1	4	i	0	i	0
CCN1CCc2c(sc(NC(=O)c3ccc(S(=O)(=O)N(CC)c4ccccc4)cc3)c2C(N)=O)C1	7	-1	17	+	1	i	15*
COc1cc2c(cc1OC)C1Cc3ccc(OC)c(OC)c3CN1CC2 (centres undefined)	2	-2	-2	i	0	nt	nt
CCCCN(C(=O)C1CCN(C(=O)c2ccccc2C)CC1)c1c(N)n(CCC)c(=O)[nH]c1=O	-8	1	-1	i	-2	nt	nt
CCOC(=O)N1CCC(NC(=O)c2cc3c(-c4cccc(OC)c4)nn(C)c3s2)CC1	11	3	-3	i	2	nt	nt
CN(c1ccccc1)c1nc(N)c([N+](=O)[O-])c(Nc2ccc(F)cc2)n1	19	2	8	i	-12	nt	nt
C=CC[N@@+]12CC[C@]34c5ccccc5N5/C=C6\C7N(/C=C(\C53)[C@@H](C[C@@H]41)/C(=C/CO)C2)c1ccccc1[C@@]71CC[N@@+]2(CC=C)C/C(=C\CO)[C@@H]6C[C@@H]12 (some centres undefined)	-3	0	-4	i	2	nt	nt
O=C(C1CC1)N1CCc2cc(S(=O)(=O)NCC3COc4ccccc4O3)ccc21 (centres undefined)	5	0	4	+	-2	i	0
COc1ccccc1N1CCN(S(=O)(=O)CC23CCC(CC2=O)C3(C)C)CC1 (centres undefined)	4	-1	11	i	6	i	0
O=C(CN1C(=O)NC2(CCCCC2)C1=O)Nc1cccc(Cl)c1Cl	1	0	5	i	-1	nt	nt
N=C1C(c2nc3ccccc3s2)=C(O)CN1Cc1ccco1	-3	-2	9	+	3	i	0
CCOC(=O)[C@]12CCC=C1N(Cc1ccco1)C(=O)[C@H](CC(=O)N1CCN(C(=O)c3ccco3)CC1)C2	-1	nt	nt	i	8	nt	nt
COc1ccccc1CNC(=O)CSc1ccsc1[N+](=O)[O-]	-10	3	2	i	-2	i	1
CCCS(=O)(=O)NC(=O)C1(C)CCCN(C(=O)c2cc(C)nn2C(C)(C)C)C1 (centres undefined)	-5	0	12	i	-6	i	0
Oc1ccccc1N=Cc1sc2ccccc2c1Cl	-2	-2	-1	+	9	i	0
Cc1cccc(NC(=O)CNC(=O)CCc2nc3sc4c(c3c(=O)[nH]2)CCCC4)c1C	3	-3	2	+	-3	i	0
O=[N+]([O-])c1ccc(N/N=C\c2ccccc2OCc2ccccc2)cc1	-9	3	17	+	-7	i	0
O=C(O)CC(c1ccccc1)N1C(=O)c2ccccc2C1=O (centres undefined)	2	0	5	i	-9	nt	nt
Cc1ccc(S(=O)(=O)CCC(=O)Nc2nc(-c3ccccn3)cs2)cc1	-6	-2	8	+	-1	i	1
C/C=C/c1cccc(-c2nc(C(=O)NC3CCCC3)cc3c2[C@@H](CCO)N(S(=O)C(C)(C)C)C3)c1 (some centres undefined)	-12	nt	nt	i	1	nt	nt
Cc1ccccc1N1CCN(S(=O)(=O)CC23CCC(CC2=O)C3(C)C)CC1 (centres undefined)	-5	-2	-1	i	4	nt	nt
O=c1[nH][nH]cc1C=Nc1ccccc1O	-16	5	1	+	4	+	0
Oc1ccc(Br)cc1-c1cc(-c2ccc(Cl)cc2)n[nH]1	27	-1	2	i	5	nt	nt
CCOC(=O)N1CCN(C(=O)c2ccc3c(c2)ncn3C2CCCC2)CC1	0	0	3	i	4	i	0
SMILES	EBI2 block	MC4R ag barr	MC4R antag cAMP	Myeloid diff 2	Exocytosis inh	Myeloid diff CP1	GFP autofluor
COc1ccc(N2CCN(c3ccc(N4C(=O)COCC4=O)cc3[N+](=O)[O-])CC2)cc1	2	3	3	i	-4	i	0
Cc1oc2c(CN3CCCCC3)c(O)ccc2c(=O)c1-c1ccc(Cl)cc1	-2	0	14	i	3	nt	nt
O=C(NCc1ccc(C(F)(F)F)cc1)C12CN(Cc3ccccc3)CC1C(c1cccc([N+](=O)[O-])c1)=NO2 (centres undefined)	11	-1	-3	i	2	nt	nt
O=C(O)CC1(CC(=O)Nc2ccc(C(F)(F)F)cc2)CCCC1	7	0	6	nt	-1	nt	nt
CC(=O)NCCNc1nc2cc(-c3ccc4c(ccn4C)c3)sc2c(=O)n1C	-5	-1	2	i	-5	nt	nt
Cc1nc(SCC(=O)N2CCC(Cc3ccccc3)CC2)[nH]c(=O)c1C	6	0	-7	i	2	nt	nt
CCOCC(=O)N1CCCC(C(=O)OCC)C1 (centres undefined)	-4	-1	-3	i	1	nt	nt
c1cc2c(cc1NC1CCCCCC1)OCO2	4	2	-5	+	-1	i	0
Cc1nc(NC(=O)c2ccc(Br)s2)sc1C(=O)N(C)C	-1	0	1	i	-1	i	0
O=C(NCCNC(=O)c1ccc(Cl)cc1Cl)c1cnccn1	-8	-1	0	i	-4	nt	nt
Cc1cc(CCCCCCCCc2cc(C)cc(=O)o2)oc(=O)c1	-1	1	-5	i	-6	nt	nt
CC(CCC(=O)O)C1CC[C@@]2(C)C3C(=O)CC4C(C)(C)C(O)CC[C@]4(C)C3C(=O)C[C@]12C (some centres undefined)	-4	-1	2	i	-4	nt	nt
O=C(c1ccccc1)c1ccccc1N1C(=O)C=CC1=O	4	-4	28	i	-10	nt	nt
Cn1c(Cn2cnc(Cl)c2Cl)nc2ccccc21	-8	-1	-2	i	2	i	1
COc1cccc(NC(=O)CN(C)C(=O)CC2CCCC2)c1	5	0	-1	i	-1	i	0
CCN(CC)C(=O)CSc1nnc(SC(C)C(=O)NC2CC2)s1 (centres undefined)	-10	-2	0	i	5	i	0
CCn1cc(C(=O)N2CCN(c3ccc([N+](=O)[O-])cc3)CC2)c(=O)c2ccc(C)nc21	-3	-1	0	+	10	i	0
Cc1ccccc1-c1csc(C(O)c2ccccc2)n1 (centres undefined)	4	-1	0	i	15	nt	nt
Cc1ccc([C@H]2C[C@@H](O)[C@H](n3cc(COC(=O)c4ccccc4)nn3)CN2Cc2cccs2)cc1	-2	5	6	i	0	i	0
O=C(Nc1ccc2c(c1)OCO2)N1CCN(c2ccccc2)CC1	7	-2	2	i	-3	nt	nt
Cc1noc(C)c1NC(=O)N(C)C[C@@H]1Oc2cc(Br)ccc2S(=O)(=O)N([C@H](C)CO)C[C@@H]1C	3	1	5	i	2	nt	nt
Cc1ccc(S(=O)(=O)Nc2cccc(C(=O)NCc3cccnc3)c2)cc1F	-10	-1	-13	i	1	i	0
